Test results: ChEMBL document CHEMBL3352276, “Design, synthesis and in vitro antitumor activity of novel N-substituted-4-phenyl/benzylphthalazin-1-ones” (Eur J Med Chem, 2015)
pIC50: −log10 of the molar value. Calls of active or inactive are those of the source. No cut-off for these calls is given here.

What was measured:
HepG2 [1] = assay: Antiproliferative activity against human HepG2 cells after 72 hrs by SRB assay; assay type: functional, cell-based; conditions: HepG2, 72 h
HT-29 [2] = assay: Antiproliferative activity against human HT-29 cells after 72 hrs by SRB assay; assay type: functional, cell-based; conditions: HT-29, 72 h
Method in brief: (§1)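 SRB assay. HT-29 grown in DMEM; HepG2 and MCF-7 grown in RPMI-1640, all with 10% heat-inactivated FBS at 37 °C under 5% CO2. Cells seeded at 1000–2000/well, left 24 h, then exposed to a range of concentrations for 72 h. Fixed with 10% TCA for 1 h at 4 °C, stained with 0.4% SRB, OD read at 564 nm. IC50 taken from a Boltzmann sigmoidal nonlinear fit. Mean ± S.D. of three separate experiments.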

MCF7 = assay: Antiproliferative activity against human MCF7 cells after 72 hrs by SRB assay; assay type: functional, cell-based; conditions: MCF7, 72 h; method in brief: as §1
HT-29 [3] = assay: Ratio of doxorubicin IC50 to compound IC50 for human HT-29 cells; assay type: functional
HepG2 [4] = assay: Ratio of doxorubicin IC50 to compound IC50 for human HepG2 cells; assay type: functional
Method in brief: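 SRB growth assay: HepG2 in RPMI-1640 + 10% heat-inactivated FBS, seeded 1000–2000 cells/well, dosed after 24 h with graded concentrations alongside doxorubicin for 72 h; TCA-fixed, SRB-stained, OD 564 nm. IC50 fitted as Boltzmann sigmoidal curve vs untreated controls, three separate experiments; ratio = doxorubicin IC50 / compound IC50 from the same assay.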

HepG2 [5] = assay: Cell cycle arrest in human HepG2 cells assessed as accumulation at preG1 phase at IC50 for 24 hrs by propidium iodide staining-based FACS analysis relative to untreated control; assay type: functional
Method in brief: (§2)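 HepG2 cells exposed 24 h at each compound's preset concentration. Then washed in ice-cold PBS, fixed in ice-cold 70% ethanol, treated with 0.1 mg/ml RNase and stained with PI. DNA content read by flow cytometry, and phase distribution compared with untreated control. Triplicate experiments.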

HepG2 [6] = assay: Cell cycle arrest in human HepG2 cells assessed as reduction in G0/G1 phase at IC50 for 24 hrs by propidium iodide staining-based FACS analysis relative to untreated control; assay type: functional; design: Activity: scale not given: the % may be the effect or the level left; method in brief: as §2
HepG2 [7] = assay: Cell cycle arrest in human HepG2 cells assessed as reduction in S phase at IC50 for 24 hrs by propidium iodide staining-based FACS analysis relative to untreated control; assay type: functional; method in brief: as §2
HepG2 [8] = assay: Induction of apoptosis in human HepG2 cells assessed as apoptotic cells after 24 hrs by annexin-V/FITC-propidium iodide staining-based FACS analysis relative to untreated control; assay type: functional
Method in brief: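 HepG2 cells treated for 24 h, harvested and washed in PBS. 10^5 cells stained with annexin V-FITC and PI from a detection kit. Flow cytometry used unstained cells for voltage and compensation. Early plus late apoptotic quadrants (LR+UR) compared with control. Triplicate experiments.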

HepG2 [9] = assay: Induction of apoptosis in human HepG2 cells assessed as down regulation of Bcl2 expression at IC50 by sandwich ELISA relative to untreated control; assay type: functional
HepG2 [10] = assay: Induction of apoptosis in human HepG2 cells assessed as upregulation of Bax expression at IC50 by sandwich ELISA relative to untreated control; assay type: functional
HepG2 [11] = assay: Induction of apoptosis in human HepG2 cells assessed as increase in caspase-3 expression at IC50 by sandwich ELISA relative to untreated control; assay type: functional
HT-29 [12] = assay: Induction of apoptosis in human HT-29 cells assessed as increase in caspase-3 expression at IC50 by sandwich ELISA relative to untreated control; assay type: functional
HepG2 [13] = assay: Cell cycle arrest in human HepG2 cells assessed as increase in S phase at IC50 for 24 hrs by propidium iodide staining-based FACS analysis relative to untreated control

| Compound | pIC50 (HepG2 [1]) | pIC50 (HT-29 [2]) | pIC50 (MCF7) | also measured |
| --- | --- | --- | --- | --- |
| O=C(Cn1nc(Cc2ccccc2)c2ccccc2c1=O)Nc1ccccc1 | 4.18 | 4.02 | 4.44 | – |
| O=C(Cn1nc(Cc2ccccc2)c2ccccc2c1=O)Nc1ccc(Cl)cc1 | < 4.00 | 5.53 | 4.89 | Ratio IC50 (HT-29 [3]): 2.6 |
| O=C(Cn1nc(-c2ccccc2)c2ccccc2c1=O)Nc1ccc(Cl)cc1 | 4.99 | 5.40 | 4.48 | Ratio IC50 (HT-29 [3]): 1.9 |
| O=C(Cn1nc(Cc2ccccc2)c2ccccc2c1=O)Nc1ccccc1Cl | 5.92 | 4.37 | 4.05 | Ratio IC50 (HepG2 [4]): 2.9; Ratio (HepG2 [5]): 28; Ratio (HepG2 [6]): 2; Ratio (HepG2 [7]): 1.9; Ratio (HepG2 [8]): 9.5; Activity (HepG2 [9]): 34%; Activity (HepG2 [10]): 80.2%; Ratio (HepG2 [11]): 4 |
| O=C(Cn1nc(-c2ccccc2)c2ccccc2c1=O)Nc1ccccc1 | 4.87 | 4.00 | 4.37 | – |
| O=C(Cn1nc(-c2ccccc2)c2ccccc2c1=O)Nc1cccc(C(F)(F)F)c1 | 5.46 | 4.39 | 4.24 | Activity (HepG2 [5]): inactive; Activity (HepG2 [6]): inactive; Activity (HepG2 [7]): inactive; Ratio (HepG2 [8]): 2.1; Activity (HepG2 [9]): 9.6%; Activity (HepG2 [10]): 44%; Ratio (HepG2 [11]): 2.5 |
| O=C(Cn1nc(-c2ccccc2)c2ccccc2c1=O)Nc1ccc(F)cc1 | 4.97 | 4.33 | 4.46 | – |
| O=C(Cn1nc(Cc2ccccc2)c2ccccc2c1=O)Nc1ccc(F)cc1 | 4.57 | 4.01 | 4.52 | – |
| O=C(Cn1nc(-c2ccccc2)c2ccccc2c1=O)Nc1cccc(Cl)c1 | 5.48 | 5.52 | 4.13 | Ratio IC50 (HT-29 [3]): 2.5; Activity (HepG2 [5]): inactive; Activity (HepG2 [6]): inactive; Activity (HepG2 [7]): inactive; Ratio (HepG2 [8]): 2.4; Activity (HepG2 [9]): 22%; Activity (HepG2 [10]): 43.5%; Ratio (HepG2 [11]): 3; Ratio (HT-29 [12]): 5.6 |
| O=C(Cn1nc(-c2ccccc2)c2ccccc2c1=O)Nc1ccccc1Cl | 4.48 | 4.05 | 4.52 | – |
| O=C(Cn1nc(Cc2ccccc2)c2ccccc2c1=O)Nc1cccc(Cl)c1 | 4.85 | 5.43 | 4.97 | Ratio IC50 (HT-29 [3]): 2 |
| COc1ccc(NC(=O)Cn2nc(Cc3ccccc3)c3ccccc3c2=O)cc1 | 4.16 | < 4.00 | 4.21 | – |
| COc1cccc2c1C(=O)c1c(O)c3c(c(O)c1C2=O)C[C@@](O)(C(=O)CO)C[C@@H]3O[C@H]1C[C@H](N)[C@H](O)[C@H](C)O1 [DOXORUBICIN] | 5.46 | 5.11 | – | – |
| O=C(Cn1nc(Cc2ccccc2)c2ccccc2c1=O)Nc1cccc(C(F)(F)F)c1 | 5.45 | 4.21 | 5.41 | Ratio (HepG2 [5]): 9.4; Activity (HepG2 [6]): 32.3%; Ratio (HepG2 [8]): 2.7; Activity (HepG2 [9]): 22%; Activity (HepG2 [10]): 39.9%; Ratio (HepG2 [11]): 2.8; Activity (HepG2 [13]): 27.7% |
| COc1ccc(NC(=O)Cn2nc(-c3ccccc3)c3ccccc3c2=O)cc1 | < 4.00 | < 4.00 | 4.11 | – |
